Data set [1] in a line: Cytotoxicity against human Hep2 cells assessed as reduction in cell viability after 3 days by CellTiter-Glo assay. The data set is classed as cell-based. The conditions noted are these: HEp-2 cells.
Data set [2] has as its system CCRF-CEM. Nature of the data set: DNA incorporation activity in human CCRF-CEM assessed as dMP content per microgram of nucleic acid at 4.48 uM after 2.5 hrs […]. The format is functional.
For data set [3], the system named is CCRF-CEM. Briefly: Induction of cell cycle arrest in human CCRF-CEM cells assessed as accumulation at G2/M phase at IC50 concentration after 24 hrs by propidium iodide-staining based flow cytometry (reference value: 19.22%). The format is functional. In general terms: In flow cytometry, cells or beads pass a laser one at a time.
Data set [4] deals with CCRF-CEM. Nature of the data set: DNA incorporation activity in human CCRF-CEM assessed as NMP content per microgram of nucleic acid at 4.48 uM after 2.5 hrs by […]. The format is functional. An outline of the steps: (§1)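 CCRF-CEM cells exposed to nucleoside for 2.5 h, then harvested at once. RNA and DNA isolated separately and enzymatically digested; nucleoside content of each nucleic acid fraction quantified by HPLC-MS.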

Data set [5] has as its system CCRF-CEM. Briefly: Induction of cell cycle arrest in human CCRF-CEM cells assessed as accumulation at S phase at 5 times IC50 concentration after 24 hrs by propidium iodide-staining based flow cytometry (reference value: 41.08%). The format is functional.
Data set [6] deals with T1, Adenosine kinase (Homo sapiens, UniProt P55263). Nature of the data set: Drug metabolism in human HCT116 cells assessed as ADK-mediated compound phosphorylation by measuring parent compound level per 5x10^5 cells at 1 umol/L after 3 hrs by UPLC-MS/MS analysis. The format is ADME, cell-based. To be noted: 1 µM. An outline of the steps: (§2)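 BJ (normal) and HCT116 (malignant) cells exposed to nucleoside at 1 or 10 μmol/L for 1 or 3 h. Intracellular nucleoside and its monophosphate quantified against synthetic monophosphate standards. Values given as pmol per 5 × 10^5 cells.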

Data set [7] deals with CCRF-CEM. Briefly: RNA incorporation activity in human CCRF-CEM assessed as NMP content per microgram of nucleic acid at 4.48 uM after 2.5 hrs […]. The data set is classed as functional.
The test system of the next data set is DNA. Briefly: Induction of DNA damage in human U2OS cells transfected with 53BP1-GFP fusion gene assessed as increase in number of foci per nucleus at 1 to 5 times IC50 concentration measured at 1 hr intervals for 11 hrs by fluorescence-based assay. The format is functional, cell-based. Put shortly: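 U2OS osteosarcoma reporter line stably expressing 53BP1-GFP treated up to 11 h, with etoposide as the double-strand-break reference. 53BP1 foci in nuclei imaged by confocal microscopy (40× objective).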

The target of data set [8] is T1, Adenosine kinase. Briefly: Drug metabolism in human HCT116 cells assessed as ADK-mediated compound phosphorylation by measuring parent compound level per 5x10^5 cells at 1 umol/L after 1 hr by UPLC-MS/MS analysis. The data set is classed as ADME, cell-based. The conditions noted are these: 1 µM. An outline of the steps: as §2
In data set [9] the target is T1, Adenosine kinase. Nature of the data set: Drug metabolism in human BJ cells assessed as ADK-mediated compound phosphorylation by measuring parent compound level per 5x10^5 cells at 10 umol/L after 1 hr by UPLC-MS/MS analysis. The data set is classed as ADME, cell-based. To be noted: 10 µM. An outline of the steps: as §2
Data set [10] relates to OCI-AML2. Briefly: Mitochondrial toxicity in human OCI-AML2 cells assessed as reduction in SDHB protein expression at 1 to 5 times IC50 after 24 to 72 hrs by Western blot analysis. The format is cell-based. Background: Immunoblotting shows a protein as a band on a membrane.
Data set [11] has as its system OCI-AML2. Nature of the data set: Mitochondrial toxicity in human OCI-AML2 cells assessed as reduction in CO2 protein expression at 1 to 5 times IC50 after 24 to 72 hrs by Western blot analysis. The data set is classed as cell-based.
Data set [12] relates to OCI-AML2. Briefly: Mitochondrial toxicity in human OCI-AML2 cells assessed as inhibition of MT-CO2 gene expression at 1 to 5 times IC50 after 24 to 72 hrs by RT-PCR analysis. The data set is classed as cell-based. An outline of the steps: (§3)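 Expression of the mitochondrial genes MT-CO2 and MT-ND1 measured.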
In data set [13] the test system is OCI-AML2. Briefly: Mitochondrial toxicity in human OCI-AML2 cells assessed as inhibition of MT-ND1 gene expression at 1 to 5 times IC50 after 24 to 72 hrs by RT-PCR analysis. The format is cell-based. An outline of the steps: as §3
For data set [14], the system named is CCRF-CEM. Briefly: Antiproliferative activity against human CCRF-CEM cells after 3 days by MTS assay. The format is functional, cell-based. The conditions noted are these: 72 h. Background: Tetrazolium dyes change colour on reduction, which living cells bring about.
Data set [15] in a line: Stability in human plasma assessed as compound remaining at 3.3 umol/L after 120 mins by RF-MS analysis relative to control. The format is ADME, cell-free. To be noted: read-out: Stability.
For data set [16], the system named is OCI-AML2. Nature of the data set: Mitochondrial toxicity in human OCI-AML2 cells assessed as effect on UQCRC2 protein expression at 1 to 5 times IC50 after 24 to 72 hrs by Western blot analysis. The format is cell-based.
The target of data set [17] is T1, Adenosine kinase. Nature of the data set: Drug metabolism in human HCT116 cells assessed as ADK-mediated compound phosphorylation by measuring parent compound level per 5x10^5 cells at 10 umol/L after 1 hr by UPLC-MS/MS analysis. The data set is classed as ADME, cell-based. To be noted: 10 µM. Put shortly: as §2
Data set [18] concerns the target T1, Adenosine kinase. Briefly: Drug metabolism in human HCT116 cells assessed as ADK-mediated compound phosphorylation by measuring parent compound level per 5x10^5 cells at 10 umol/L after 3 hrs by UPLC-MS/MS analysis. The conditions noted are these: 10 µM. The format is ADME, cell-based. Put shortly: as §2
Data set [19] has as its system OCI-AML2. Nature of the data set: Mitochondrial toxicity in human OCI-AML2 cells assessed as effect on ATP5A protein expression at 1 to 5 times IC50 after 24 to 72 hrs by Western blot analysis. The format is cell-based.
Data set [20] can be described thus: Mitochondrial toxicity in human OCI-AML2 cells assessed as reduction in oxidative phosphorylation-based viability after 72 hrs by CellTiterGlo assay. The format is cell-based. Put shortly:
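OCI-AML2 leukemia cells, which rely on mitochondrial OXPHOS, treated for 3 days in a survival assay; IC50 reported.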

In data set [21] the test system is CCRF-CEM. Nature of the data set: Inhibition of mitosis in human CCRF-CEM cells assessed Ser10 H3 phosphorylation positive cells at IC50 concentration after 24 hrs by flow cytometry relative to total cell population (reference value: 1.36%). The data set is classed as functional. Details: scale not given: the % may be the effect or the level left.
Data set [22] addresses T1, Adenosine kinase. Briefly: Drug metabolism in human BJ cells assessed as ADK-mediated compound phosphorylation by measuring parent compound level per 5x10^5 cells at 1 umol/L after 3 hrs by UPLC-MS/MS analysis. To be noted: 1 µM. The data set is classed as ADME, cell-based. Put shortly: as §2
Data set [23] concerns CCRF-CEM. Briefly: Inhibition of mitosis in human CCRF-CEM cells assessed Ser10 H3 phosphorylation positive cells at 5 times IC50 concentration after 24 hrs by flow cytometry relative to total cell population (reference value: 1.36%). Details: scale not given: the % may be the effect or the level left. The data set is classed as functional.
In data set [24] the target is T1, Adenosine kinase. Nature of the data set: Drug metabolism in human BJ cells assessed as ADK-mediated compound phosphorylation by measuring parent compound level per 5x10^5 cells at 1 umol/L after 1 hr by UPLC-MS/MS analysis. The format is ADME, cell-based. To be noted: 1 µM. Put shortly:
as §2

For data set [25], the target named is T1, Adenosine kinase. Nature of the data set: Drug metabolism in human BJ cells assessed as ADK-mediated compound phosphorylation by measuring parent compound level per 5x10^5 cells at 10 umol/L after 3 hrs by UPLC-MS/MS analysis. The conditions noted are these: 10 µM. The data set is classed as ADME, cell-based. Put shortly: as §2
The test system of data set [26] is CCRF-CEM. Briefly: DNA incorporation activity in human CCRF-CEM assessed as NMP content per microgram of nucleic acid at 3.52 uM after 2.5 hrs by […]. The data set is classed as functional. An outline of the steps: as §1
Data set [27] has as its system CCRF-CEM. Nature of the data set: RNA incorporation activity in human CCRF-CEM assessed as NMP content per microgram of nucleic acid at 3.52 uM after 2.5 hrs by […]. The data set is classed as functional. Put shortly: as §1

Structures are written as SMILES. Activity calls are given as the source filed them. The calls are words filed in the database; no cut-off is given here.

The term CC50 denotes the concentration at which the toxic effect on the cells reaches its halfway point. As usually defined, the IC50 is the concentration at which inhibition is half-maximal.

T1 sequence (P55263 whole entry): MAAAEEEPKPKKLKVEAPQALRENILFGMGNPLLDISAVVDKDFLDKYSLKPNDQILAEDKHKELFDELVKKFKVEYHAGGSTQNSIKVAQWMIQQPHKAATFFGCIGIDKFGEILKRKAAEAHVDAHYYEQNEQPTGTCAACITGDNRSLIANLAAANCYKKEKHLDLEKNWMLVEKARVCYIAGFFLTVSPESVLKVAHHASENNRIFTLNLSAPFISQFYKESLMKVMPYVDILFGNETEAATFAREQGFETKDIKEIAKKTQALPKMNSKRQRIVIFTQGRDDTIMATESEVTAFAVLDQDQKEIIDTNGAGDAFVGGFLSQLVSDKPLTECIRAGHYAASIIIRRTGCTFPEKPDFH

In the case of `Cc1ncnc2c1c1occc1n2[C@@H]1O[C@H](CO)[C@@H](O)[C@H]1O`, the CC50 at 72 h in data set [1] is > 44400 nM. For the same compound, the Activity is 15.4 fmol in the data set on CCRF-CEM [2]; 16.12% in the data set on CCRF-CEM [3]; 14.3 fmol with CCRF-CEM [4]; 59.66% with CCRF-CEM [5]; 3.4 fmol in the data set on CCRF-CEM [7]; “Toxic” in the data set with OCI-AML2 [10]. Moreover, the Activity entry is on record as “Toxic” with OCI-AML2 [11]; “Non-Toxic” in the data set with OCI-AML2 [16]; “Non-Toxic” in the data set with OCI-AML2 [19]; 1.09% in the data set with CCRF-CEM [21]; 0.99% with CCRF-CEM [23]. Further, the Drug metabolism is given as 66.31 pmol at Adenosine kinase [6]; 27.92 pmol on Adenosine kinase [8]; 338.91 pmol at Adenosine kinase [9]; 119.93 pmol at Adenosine kinase [17]; 177.9 pmol on Adenosine kinase [18]; 247.21 pmol on Adenosine kinase [22]. Also, the Drug metabolism was found to be 155.12 pmol at Adenosine kinase [24] and 464.66 pmol at Adenosine kinase [25]. For the same compound, in the data set with DNA, the outcome was Active. In addition, the “inhibition (INH)” value in the data set on OCI-AML2 [12] and in the data set with OCI-AML2 [13] was 50% each time. Besides, the IC50 in the data set on CCRF-CEM [14] was determined as 240 nM. Further, in data set [15], the remaining at 2 h, 3.3 µM was 96%. Also, the 50% inhibitory concentration (IC50) at 72 h in data set [20] stood at 340 nM.
`CSc1ncnc2c1c1occc1n2[C@@H]1O[C@H](CO)[C@@H](O)[C@H]1O`: the CC50 at 72 h in data set [1] was > 44400 nM. Moreover, the Activity stood at 17.31% in the data set on CCRF-CEM [3], 53.55% in the data set on CCRF-CEM [5], 1.26% in the data set on CCRF-CEM [21] and 0.9% in the data set with CCRF-CEM [23]. Besides, the “inhibition (INH)” value with OCI-AML2 [12] and with OCI-AML2 [13] was 50% each time. Also, the IC50 in the data set on CCRF-CEM [14] worked out at 140 nM. Further, in data set [15], the remaining at 2 h, 3.3 µM is 96%. For the same compound, the half-maximal inhibitory concentration (IC50) at 72 h in data set [20] was determined as 190 nM.
On to `Cc1ncnc2c1c1c(ccn1C)n2[C@@H]1O[C@H](CO)[C@@H](O)[C@H]1O`, for which the CC50 at 72 h in data set [1] was > 44400 nM. The Activity in the data set on CCRF-CEM [3] turned out to be 17.22%; in the data set with CCRF-CEM [5] it was 52.19%; in the data set on CCRF-CEM [26], 14.1 fmol; in the data set with CCRF-CEM [27], 3.74 fmol; with CCRF-CEM [21] it was 1.06%; in the data set with CCRF-CEM [23], 0.9%. Moreover, the Drug metabolism on Adenosine kinase [6] worked out at 136.87 pmol; at Adenosine kinase [8], 54.04 pmol; on Adenosine kinase [9], 220.71 pmol; on Adenosine kinase [17], 450.1 pmol; on Adenosine kinase [18] it was 476.53 pmol; on Adenosine kinase [22], 173.96 pmol. Moreover, the Drug metabolism on Adenosine kinase [24] is reported as 87.1 pmol; at Adenosine kinase [25] it was 753.01 pmol. Besides, the outcome with DNA was Active. The compound further returned an IC50 with CCRF-CEM [14] of 210 nM. Besides, the remaining at 2 h, 3.3 µM in data set [15] was 79%.

The values are drawn from ChEMBL document CHEMBL4330056, “Synthesis and Cytotoxic and Antiviral Profiling of Pyrrolo- and Furo-Fused 7-Deazapurine Ribonucleosides” (J Med Chem, 2018).
